Results: ChEMBL document CHEMBL4321877, “Development of Novel N-hydroxypyridone Derivatives as Potential Anti-Ischemic Stroke Agents” (J Med Chem, 2020)
≈ marks a conversion by molar mass, not a printed value. Calls of active or inactive are those of the source. The calls are words filed in the database; no cut-off is given here.

How the values were obtained:
SH-SY5Y [1] = test: Neuroprotective activity against oxygen-glucose deprivation-induced toxicity in human SH-SY5Y cells assessed as cell viability at 10 uM preincubated for 2 hrs followed by OGD-challenge and measured after 24 hrs by MTT assay (reference value: 54.92 +/- 2.12%); type: functional; settings: read-out: Activity
SH-SY5Y [2] = test: Neuroprotective activity against oxygen-glucose deprivation-induced toxicity in human SH-SY5Y cells assessed as cell viability at 1 uM preincubated for 2 hrs followed by OGD-challenge and measured after 24 hrs by MTT assay (reference value: 54.92 +/- 2.12%); type: functional; settings: read-out: Activity
[3] = Permeability of the compound incubated for 10 hrs by PAMPA; type: ADME; settings: read-out: permeability
[4] = Antioxidant activity assessed as trolox equivalent of AAPH radical scavenging activity measured every min for 180 mins by ORAC-FL assay; type: functional
SH-SY5Y [5] = test: Cytotoxicity against human SH-SY5Y cells assessed as reduction in cell viability at 10 uM measured after 24 hrs by MTT assay; type: cell-based
Outline: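 SH-SY5Y cells (1:1 MEM/F12, 10% FBS) seeded 3 × 10^4 cells/well, grown 24 h, then exposed without insult for 24 h to 1.56–100 µM or to 1 and 10 µM (DMSO stock diluted in medium). MTT read at 490 nm; viability as % of untreated control.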

[6] = Solubility of the compound in […] incubated for 24 hrs by HPLC analysis; type: physicochemical
SH-SY5Y [7] = test: Neuroprotective activity against oxygen-glucose deprivation-induced toxicity in human SH-SY5Y cells assessed as cell viability at 1 uM preincubated for 2 hrs followed by OGD-challenge and measured after 24 hrs by MTT assay (reference value: 49.91%); type: functional; settings: read-out: Activity
SH-SY5Y [8] = test: Neuroprotective activity against oxygen-glucose deprivation-induced toxicity in human SH-SY5Y cells assessed as cell viability at 10 uM preincubated for 2 hrs followed by OGD-challenge and measured after 24 hrs by MTT assay (reference value: 49.91%); type: functional; settings: read-out: Activity
[9] = Metal chelating activity of the compound assessed as formation of ferric-compound complex at 60 uM after 15 mins using ammonium iron citrate solution by UV-vis spectrophotometric method
[10] = Metal chelating activity of the compound assessed as formation of ferric-compound complex at 60 uM after 15 mins using FeSO4 solution by UV-vis spectrophotometric method
[11] = Metal chelating activity of the compound assessed as formation of ferric-compound complex at 60 uM after 15 mins using ammonium iron citrate solution by UV-vis spectrophotometric method
[12] = Metal chelating activity of the compound assessed as formation of ferrous-compound complex at 60 uM after 15 mins using ammonium iron(II) sulfate solution by UV-vis spectrophotometric method
[13] = Metal chelating activity of the compound assessed as formation of ferric-compound complex at 60 uM after 15 mins using FeCl3 solution by UV-vis spectrophotometric method
Rattus norvegicus = test: Neuroprotective activity in Sprague-Dawley rat model of middle cerebral artery occlusion-induced ischemia-reperfusion injury assessed as reduction in disease severity score at 3 mg/kg, iv measured 24 hrs post-reperfusion; type: functional, organism-based
Outline: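 Male Sprague-Dawley rats anesthetized with chloral hydrate (400 mg/kg i.p.); left MCA occluded by intraluminal nylon suture for 2 h, then withdrawn. Compound in 0.9% saline given by tail vein immediately after reperfusion; body temperature held at 37.0 ± 0.5 °C. mNSS scored 24 h later; n = 15–18, mean ± SEM.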

[14] = Metal chelating activity of the compound assessed as formation of ferric-compound complex by measuring change in color at 60 uM after 15 mins using FeSO4 solution by UV-vis spectrophotometric method
[15] = Metal chelating activity of the compound assessed as formation of ferric-compound complex by measuring change in color at 60 uM after 15 mins using ammonium iron citrate solution by UV-vis spectrophotometric method
HT-22 = test: Neuroprotective activity against glutamate-induced cell death in mouse HT22 cells assessed as increase in cell viability up to 4 uM preincubated for 2 hrs followed by glutamate-challenge and measured after 24 hrs by MTT assay; type: functional, cell-based
Outline: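 HT22 mouse hippocampal cells (DMEM, 10% FBS) seeded 5×10^4 cells/ml and grown 12 h. Compound added for 2 h, then 10 mM L-glutamic acid hydrochloride for 24 h. Viability by MTT at 490 nm as % of control; mean ± SD, n = 3.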

SH-SY5Y [16] = test: Neuroprotective activity against oxygen-glucose deprivation-induced toxicity in human SH-SY5Y cells assessed as cell viability at 2 uM preincubated for 2 hrs followed by OGD-challenge and measured after 24 hrs by MTT assay (reference value: 54.92 +/- 2.12%); type: functional; settings: read-out: Activity
SH-SY5Y [17] = test: Neuroprotective activity against oxygen-glucose deprivation-induced toxicity in human SH-SY5Y cells assessed as cell viability at 4 uM preincubated for 2 hrs followed by OGD-challenge and measured after 24 hrs by MTT assay (reference value: 54.92 +/- 2.12%); type: functional; settings: read-out: Activity
SH-SY5Y [18] = test: Neuroprotective activity against oxygen-glucose deprivation-induced toxicity in human SH-SY5Y cells assessed as increase in cell viability preincubated for 2 hrs followed by OGD-challenge and measured after 24 hrs by MTT assay; type: functional, cell-based
SH-SY5Y [19] = test: Neuroprotective activity against oxygen-glucose deprivation-induced toxicity in human SH-SY5Y cells assessed as cell viability at 1 uM preincubated for 2 hrs followed by OGD-challenge and measured after 24 hrs by MTT assay (reference value: 54.23 +/- 4.48%); type: functional; settings: read-out: Activity
SH-SY5Y [20] = test: Neuroprotective activity against oxygen-glucose deprivation-induced toxicity in human SH-SY5Y cells assessed as cell viability at 4 uM added immediately before OGD-challenge and measured after 24 hrs by MTT assay (reference value: 54.23 +/- 4.48%)

Row | Compound | viability at 10 µM (SH-SY5Y [1]) [%] | viability at 1 µM (SH-SY5Y [2]) [%] | further results
1 | C#CCNCc1c(C)cc(C2CCCCC2)n(O)c1=O | 61.6 | 63.6 | 
2 | CCCc1cc(C)cc(=O)n1O | 64 | 47 | 
3 | Cc1cc(C)n(O)c(=O)c1 [METIPIROX] | 18.3 | 55.8 | 
4 | Cc1cc(C2CCCCC2)n(O)c(=O)c1Cl | 57.1 | 63.4 | 
5 | Cc1cc(C2CC2)n(O)c(=O)c1 | 62.8 | 58.8 | 
6 | CCCCCc1cc(C)cc(=O)n1O | 62 | 63.5 | 
7 | O=c1c2ccccc2cc(C2CCCCC2)n1O | 61.6 | 78.5 | Papp at 10 h [3]: 44.3 nm/s; Activity [4]: inactive
8 | Cc1cc(C2CCCCC2)n(O)c(=O)c1 [CICLOPIROX] | 69.8 | 70.1 | Activity (SH-SY5Y [5]): Toxic; solubility at 24 h [6]: 1.43 mg/mL (≈ 6.9 mM); Papp at 10 h [3]: 81.7 nm/s
9 | Cc1cc(=O)n(O)c(C2CCCCC2)c1Br | 63.2 | 81 | Papp at 10 h [3]: 39.7 nm/s; Activity [4]: inactive
10 | Cc1cc(C2CCCCC2)n(O)c(=O)c1CNc1ccccc1 | 75.5 | 56.8 | 
11 | CCOn1c(C2CCCCC2)cc(C)cc1=O |  |  | viability at 1 µM (SH-SY5Y [7]): 46.3%; viability at 10 µM (SH-SY5Y [8]): 43.9%; Activity [9]: inactive; Activity [10]: inactive
12 | Cc1cc(C2CCCCC2)n(O)c(=O)c1CNC1CCCC1 | 61.9 | 67 | Activity (SH-SY5Y [5]): Toxic; Papp at 10 h [3]: 38.9 nm/s; Activity [4]: inactive
13 | CNCc1c(C)cc(C2CCCCC2)n(O)c1=O | 67.5 | 60.9 | 
14 | Cc1cc(C2CCCCC2)n(OCC(=O)O)c(=O)c1 | 55.9 | 56 | 
15 | Cc1cc(C2CCCCC2)n(O)c(=O)c1 |  |  | Activity [11]: Active; Activity [12]: Active; Activity [9]: Active; Activity [13]: Active; Activity (Rattus norvegicus): Active; Activity [14]: Active; Activity [10]: Active; Activity (umolequiv/umol) [4]: 0.52; Activity [15]: Active; Activity (HT-22): Active
16 | Cc1cc(C2CCCCC2)n(O)c(=O)c1I | 55.1 | 76.3 | viability at 2 µM (SH-SY5Y [16]): > 80%; Papp at 10 h [3]: 76.5 nm/s; Activity (umolequiv/umol) [4]: 0.2

Row | Compound | viability at 10 µM (SH-SY5Y [1]) [%] | viability at 1 µM (SH-SY5Y [2]) [%] | further results
17 | Cc1cc([C@H]2C[C@H]3CC[C@@H]2C3)n(O)c(=O)c1 | 64.5 | 70.6 | Activity [11]: Active; Activity [12]: Active; Activity [9]: Active; Activity [13]: Active; Activity (SH-SY5Y [5]): Toxic; solubility at 24 h [6]: 1.22 mg/mL (≈ 5.56 mM); Activity [14]: Active; viability at 2 µM (SH-SY5Y [16]): > 80%; Papp at 10 h [3]: 75 nm/s; Activity [10]: Active; viability at 4 µM (SH-SY5Y [17]): > 80%; Activity (umolequiv/umol) [4]: 1.13; Activity [15]: Active
18 | Cc1cc(C2CCCCC2)n(O)c(=O)c1Br | 59.9 | 62.9 | 
19 | CCc1cc(C2CCCCC2)n(O)c(=O)c1 | 67.3 | 69.8 | Papp at 10 h [3]: 45.3 nm/s; Activity [4]: inactive
20 | CCCCCCCc1cc(C)cc(=O)n1O | 58.5 | 71.7 | Activity (SH-SY5Y [18]): inactive
21 | CCCNCc1c(C)cc(C2CCCCC2)n(O)c1=O | 68 | 61 | 
22 | Cc1cc(C2CCCCC2)n(O)c(=O)c1CNC(C)C | 65.2 | 61 | 
23 | Cc1cc(CC(C)C)n(O)c(=O)c1 | 73.3 | 47.7 | 
24 | CCCCCCCNCc1c(C)cc(C2CCCCC2)n(O)c1=O |  |  | viability at 1 µM (SH-SY5Y [19]): 60%; viability at 4 µM (SH-SY5Y [20]): 87.2%
25 | Cc1cc(C2CCCCCC2)n(O)c(=O)c1 | 38.4 | 71 | Activity (SH-SY5Y [5]): Toxic; viability at 2 µM (SH-SY5Y [16]): > 80%; Papp at 10 h [3]: 44.2 nm/s; Activity [4]: inactive
26 | Cc1cc(Cc2ccccc2)n(O)c(=O)c1 | 76.8 | 46.5 | 
27 | COC(=O)COn1c(C2CCCCC2)cc(C)cc1=O | 56.4 | 49.9 | 
28 | CCCCCCCCCc1cc(C)cc(=O)n1O | 42.5 | 53 | 
29 | Cc1cc(C2CCCCC2)n(O)c(=O)c1C=O | 56.5 | 54.8 | 
30 | O=c1cccc(C2CCCCC2)n1O | 76.6 | 51.8 | 
31 | Cc1cc(C2CCCC2)n(O)c(=O)c1 | 70.7 | 52.4 | 
32 | Cc1cc(C2CCC2)n(O)c(=O)c1 | 71.2 | 46 | 
